In PubChem BioAssay one finds GFP response relative to DMSO data, which are given here for 40 compounds.

One assay is described as follows: yeast TOR pathway reporter LAP4-GFP change – cell-based, cherry picks, flow cytometry, mother/daughter gates, confirmation (AID 2271).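 Further: ratio of sample to DMSO plate mean so 100% equals DMSO level.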 The following applies: S. cerevisiae LAP4-GFP strain, 3 h, measured here: daughter cell gate response, at 10 µM, stronger effect = higher value, 100 means same as DMSO control. The method, boiled down: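 Material: Alexa 633-stained baker's yeast GFP-fusion strain; Compound dosing: single test-compound dose, 10 µM final; Incubation: 30 °C, 3 h compound incubation, rotating; Detection: HT flow cytometry, GFP fluorescence channel; Control set: positive rapamycin (400 ng/mL), negative DMSO.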
On the technique in general: Flow cytometry measures light scatter and fluorescence of single cells or particles in a stream.
Turning to `COC(=O)Cn1cc(/C=C/c2cc[n+](C)cc2)c2ccccc21`, the GFP response relative to DMSO came out at 99%.

As for `C=CCNC(=S)N/N=C(\C)c1cccc(OC)c1`, the GFP response relative to DMSO amounted to 99.3%.

For `COc1cccc(-c2nnc(NC(=O)c3ccc(S(=O)(=O)N4CCOCC4)cc3)o2)c1`, the GFP response relative to DMSO was 99%.

Take `CCc1ccc(CNC(=O)CCC(=O)N2Cc3cccc(OC)c3Oc3ncccc32)cc1`: the GFP response relative to DMSO is 94.2%.

Consider `N#C/C(=C\c1c(N2CCCCCC2)nc2ccccn2c1=O)C(=O)NCc1ccco1`, for which the GFP response relative to DMSO is 96%.

In turn, `C=CCn1c(=O)c(C(=O)NCCc2ccccc2)c(O)c2ccccc21` had a GFP response relative to DMSO of 89.6%.

`CCOC(=O)COc1c(Cl)cc(/C=C2\N=C(C)OC2=O)cc1OC` showed a GFP response relative to DMSO of 108%.

The compound `CCOc1ccccc1/C=C/C(=O)c1ccc(Cl)cc1` came in with a GFP response relative to DMSO of 99.2%.

`Cc1c([N+](=O)[O-])cnc(Sc2ccccc2)c1[N+](=O)[O-]` returned a GFP response relative to DMSO of 120%.

Take `O=C(COC(=O)c1ccc(NS(=O)(=O)c2cccs2)cc1O)Nc1nc2ccccc2s1`: the GFP response relative to DMSO was determined as 92.5%.

In turn, `COc1ccc(Sc2ncnc3onc(C)c23)cc1` gave a GFP response relative to DMSO of 113%.

Regarding `Cc1ccc(S(=O)(=O)N2C3C=CC(C3)C2C(=O)O)cc1` (stereo not given), the GFP response relative to DMSO was determined as 96%.

`Cc1ccc(C(C[N+](=O)[O-])Sc2ccc(N)cc2)cc1` (stereo not given) returned a GFP response relative to DMSO of 133%.

As to `CCOc1ccc(N2C(=O)CC(SCCN)C2=O)cc1` (stereo not given), the GFP response relative to DMSO was found to be 99.2%.

`O=C(O)Cc1sc(Nc2ccccc2)nc1-c1cccs1` yielded a GFP response relative to DMSO of 144%.

As to `COc1ccccc1-c1noc(CCC(=O)Nc2cccc(C(F)(F)F)c2)n1`, the GFP response relative to DMSO worked out at 104%.

Compound `Cn1cc(/C=C/c2cc[n+](C)cc2)c2cc(Cl)ccc21` came in with a GFP response relative to DMSO of 112%.

`COc1cccc(-c2noc(-c3cccnc3)n2)c1` came in with a GFP response relative to DMSO of 102%.

Compound `COc1ccc(-c2ccc(SCC(=O)N3c4ccccc4CC3C)nn2)cc1OC` (stereo not given) showed a GFP response relative to DMSO of 101%.

Consider `Cc1ccc2c(nc3s/c(=C\c4ccc(-c5ccccc5C(=O)O)o4)c(=O)n32)c1C`, for which the GFP response relative to DMSO turned out to be 218%.

Take `COC(=O)C1=C(C)NC(C)=C(C(=O)OC)C1c1ccc(OC(=O)c2oc3ccccc3c2C)c(OC)c1`: the GFP response relative to DMSO is 90.4%.

For the compound `COc1ccc(N2CCN(C(=O)C3CCCN(S(=O)(=O)c4ccc(C)cc4)C3)CC2)cc1` (stereo not given), the GFP response relative to DMSO is 104%.

Compound `O=C(Nc1nccs1)C(c1ccccc1)N1CCCCC1` (stereo not given) returned a GFP response relative to DMSO of 94.2%.

For `C/C(=N\NC(=O)c1cccc(Br)c1)c1ccc(Br)cc1`, the GFP response relative to DMSO came to 97.5%.

With `O=C(OCCCOC(=O)c1ccc(Br)o1)c1ccc(Br)o1`, the GFP response relative to DMSO was found to be 108%.

On to `CCOC(=O)Cc1csc(NC(=O)c2sc3nc4c(C)cc(C)cc4cc3c2N)n1`, for which the GFP response relative to DMSO turned out to be 89.5%.

For `Cc1nn2c(N3CCOCC3)c3c(nc2c1-c1ccccc1)CCCC3`, the GFP response relative to DMSO came to 96%.

In turn, `O=C(Nc1cc(Sc2ccccn2)cc([N+](=O)[O-])c1)c1ccc(Cl)cc1` had a GFP response relative to DMSO of 101%.

The compound `O=S(=O)(c1cccc(C(F)(F)F)c1)c1ccc(O)cn1` displayed a GFP response relative to DMSO of 99.2%.

Take `COc1cc(/C=N/Nc2nc(C)cc(=O)[nH]2)ccc1O`: the GFP response relative to DMSO came to 89.3%.

The compound `O=C(N/N=C/c1ccccc1Cl)c1ccc(F)cc1` yielded a GFP response relative to DMSO of 104%.

Take `Cc1cccc(C(=O)Nc2ccc(O)cc2)c1`: the GFP response relative to DMSO came out at 99%.

In turn, `COc1ccc(NC2=C(Cl)C(=O)N(CCc3ccccc3)C2=O)cc1` gave a GFP response relative to DMSO of 99.3%.

`CN(C(=O)c1cccnc1)c1nc(-c2ccccc2)cs1` registered a GFP response relative to DMSO of 99%.

The compound `Cc1ccc(NC(=O)c2nc(S(=O)(=O)Cc3ccccc3C)ncc2Cl)cc1C` had a GFP response relative to DMSO of 107%.

In the case of `Cc1cccn2c(=O)c(/C=C(\C#N)C(=O)NCc3ccco3)c(N3CCC(C(N)=O)CC3)nc12`, the GFP response relative to DMSO came to 99.7%.

As to `Cc1cc(C)c(C)c(S(=O)(=O)ON2C(=O)c3ccccc3C2=O)c1C`, the GFP response relative to DMSO worked out at 170%.

`CS(=O)(=O)c1nc(-c2cccs2)cc(C(F)(F)F)n1` registered a GFP response relative to DMSO of 164%.

`COc1cc(NC(=O)c2cccs2)ccc1NC(=O)c1cc2ccccc2o1` yielded a GFP response relative to DMSO of 99.2%.

`Cc1cc(NCCN2CCOCC2)n2ncc(-c3ccccc3)c2n1` returned a GFP response relative to DMSO of 110%.

Staying with this assay, now noted: S. cerevisiae LAP4-GFP strain, 3 h, measured here: mother cell gate response, at 10 µM, stronger effect = higher value, 100 means same as DMSO control.
On to `COC(=O)Cn1cc(/C=C/c2cc[n+](C)cc2)c2ccccc21`, for which the GFP response relative to DMSO was 98.4%.

In turn, `C=CCNC(=S)N/N=C(\C)c1cccc(OC)c1` yielded a GFP response relative to DMSO of 97.5%.

For the compound `COc1cccc(-c2nnc(NC(=O)c3ccc(S(=O)(=O)N4CCOCC4)cc3)o2)c1`, the GFP response relative to DMSO amounted to 97.4%.

`CCc1ccc(CNC(=O)CCC(=O)N2Cc3cccc(OC)c3Oc3ncccc32)cc1`: the GFP response relative to DMSO amounted to 95.2%.

Turning to `N#C/C(=C\c1c(N2CCCCCC2)nc2ccccn2c1=O)C(=O)NCc1ccco1`, the GFP response relative to DMSO is 92.9%.

Consider `C=CCn1c(=O)c(C(=O)NCCc2ccccc2)c(O)c2ccccc21`, for which the GFP response relative to DMSO came to 91.9%.

In the case of `CCOC(=O)COc1c(Cl)cc(/C=C2\N=C(C)OC2=O)cc1OC`, the GFP response relative to DMSO is 113%.

In turn, `CCOc1ccccc1/C=C/C(=O)c1ccc(Cl)cc1` registered a GFP response relative to DMSO of 97.2%.

As to `Cc1c([N+](=O)[O-])cnc(Sc2ccccc2)c1[N+](=O)[O-]`, the GFP response relative to DMSO was 127%.

`O=C(COC(=O)c1ccc(NS(=O)(=O)c2cccs2)cc1O)Nc1nc2ccccc2s1` had a GFP response relative to DMSO of 93.1%.

`COc1ccc(Sc2ncnc3onc(C)c23)cc1` returned a GFP response relative to DMSO of 120%.

With `Cc1ccc(S(=O)(=O)N2C3C=CC(C3)C2C(=O)O)cc1` (stereo not given), the GFP response relative to DMSO was 94.4%.

Compound `Cc1ccc(C(C[N+](=O)[O-])Sc2ccc(N)cc2)cc1` (stereo not given) gave a GFP response relative to DMSO of 140%.

Turning to `CCOc1ccc(N2C(=O)CC(SCCN)C2=O)cc1` (stereo not given), the GFP response relative to DMSO came out at 97.2%.

The compound `O=C(O)Cc1sc(Nc2ccccc2)nc1-c1cccs1` displayed a GFP response relative to DMSO of 156%.

Take `COc1ccccc1-c1noc(CCC(=O)Nc2cccc(C(F)(F)F)c2)n1`: the GFP response relative to DMSO was found to be 100%.

The compound `Cn1cc(/C=C/c2cc[n+](C)cc2)c2cc(Cl)ccc21` yielded a GFP response relative to DMSO of 110%.

The compound `COc1cccc(-c2noc(-c3cccnc3)n2)c1` registered a GFP response relative to DMSO of 100%.

`COc1ccc(-c2ccc(SCC(=O)N3c4ccccc4CC3C)nn2)cc1OC` (stereo not given) gave a GFP response relative to DMSO of 101%.

Take `Cc1ccc2c(nc3s/c(=C\c4ccc(-c5ccccc5C(=O)O)o4)c(=O)n32)c1C`: the GFP response relative to DMSO was 259%.

For the compound `COC(=O)C1=C(C)NC(C)=C(C(=O)OC)C1c1ccc(OC(=O)c2oc3ccccc3c2C)c(OC)c1`, the GFP response relative to DMSO was 89.9%.

On to `COc1ccc(N2CCN(C(=O)C3CCCN(S(=O)(=O)c4ccc(C)cc4)C3)CC2)cc1` (stereo not given), for which the GFP response relative to DMSO turned out to be 104%.

The compound `O=C(Nc1nccs1)C(c1ccccc1)N1CCCCC1` (stereo not given) had a GFP response relative to DMSO of 93.1%.

In turn, `C/C(=N\NC(=O)c1cccc(Br)c1)c1ccc(Br)cc1` registered a GFP response relative to DMSO of 107%.

On to `O=C(OCCCOC(=O)c1ccc(Br)o1)c1ccc(Br)o1`, for which the GFP response relative to DMSO worked out at 109%.

In turn, `CCOC(=O)Cc1csc(NC(=O)c2sc3nc4c(C)cc(C)cc4cc3c2N)n1` gave a GFP response relative to DMSO of 92.1%.

With `Cc1nn2c(N3CCOCC3)c3c(nc2c1-c1ccccc1)CCCC3`, the GFP response relative to DMSO amounted to 102%.

Compound `O=C(Nc1cc(Sc2ccccn2)cc([N+](=O)[O-])c1)c1ccc(Cl)cc1` showed a GFP response relative to DMSO of 97.2%.

`O=S(=O)(c1cccc(C(F)(F)F)c1)c1ccc(O)cn1` had a GFP response relative to DMSO of 95.1%.

`COc1cc(/C=N/Nc2nc(C)cc(=O)[nH]2)ccc1O`: the GFP response relative to DMSO came out at 86.7%.

Regarding `O=C(N/N=C/c1ccccc1Cl)c1ccc(F)cc1`, the GFP response relative to DMSO stood at 112%.

`Cc1cccc(C(=O)Nc2ccc(O)cc2)c1` gave a GFP response relative to DMSO of 101%.

As for `COc1ccc(NC2=C(Cl)C(=O)N(CCc3ccccc3)C2=O)cc1`, the GFP response relative to DMSO was 96.5%.

With `CN(C(=O)c1cccnc1)c1nc(-c2ccccc2)cs1`, the GFP response relative to DMSO came to 102%.

Turning to `Cc1ccc(NC(=O)c2nc(S(=O)(=O)Cc3ccccc3C)ncc2Cl)cc1C`, the GFP response relative to DMSO turned out to be 107%.

For the compound `Cc1cccn2c(=O)c(/C=C(\C#N)C(=O)NCc3ccco3)c(N3CCC(C(N)=O)CC3)nc12`, the GFP response relative to DMSO was determined as 100%.

The compound `Cc1cc(C)c(C)c(S(=O)(=O)ON2C(=O)c3ccccc3C2=O)c1C` displayed a GFP response relative to DMSO of 204%.

Regarding `CS(=O)(=O)c1nc(-c2cccs2)cc(C(F)(F)F)n1`, the GFP response relative to DMSO was found to be 180%.

Compound `COc1cc(NC(=O)c2cccs2)ccc1NC(=O)c1cc2ccccc2o1` had a GFP response relative to DMSO of 95.1%.

`Cc1cc(NCCN2CCOCC2)n2ncc(-c3ccccc3)c2n1`: the GFP response relative to DMSO stood at 107%.
